How the values were obtained:
Format in all cases: functional
Rattus norvegicus [1] = assay: Activity to induce the elevation of triglycerides of male Wistar rats after po administration of 100 mg/kg/day
Summary of the method: (§1)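 Daily dosing of normal-diet Wistar rats ran for 4 days, with sacrifice on day 5 after an overnight fast. Plasma was collected by decapitation into EDTA. Total triglycerides were measured enzymatically and expressed as % change relative to the vehicle control group.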

Rattus norvegicus [2] = organism: Rattus norvegicus; assay: Activity to induce the elevation of alpha/beta cholesterol ratio of male Wistar rats; parameters: concentration or dose not given beside the values
Summary of the method: (§2)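 Wistar rats on normal diet; groups were vehicle control, an internal-standard diphosphonate, and test compounds. Dosed daily for 4 days; diphosphonates were dissolved in water or suspended in 1% (carboxymethyl)cellulose, 4 mL/kg. On day 5, after overnight fast, rats were killed under ether. EDTA plasma was assayed enzymatically for HDL-C after heparin-CaCl2 precipitation of VLDL/LDL, phospholipids, triglycerides and α/β-cholesterol ratio. Results are given as % of control.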

Rattus norvegicus [3] = assay: Activity to induce the elevation of alpha/beta cholesterol ratio of male Wistar rats after po administration of 100 mg/kg/day
Summary of the method: (§3)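 Rats (Wistar, normal diet) were treated daily for 4 days and fasted overnight, and EDTA plasma was taken on day 5. Total cholesterol was measured enzymatically, and β-lipoprotein cholesterol after heparin-CaCl2 precipitation. The α/β-cholesterol ratio is reported as % change from vehicle-treated controls.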

Rattus norvegicus [4] = organism: Rattus norvegicus; assay: Activity to induce the elevation of phospholipids of male Wistar rats; parameters: concentration or dose not given beside the values; summary of the method: as §2
Rattus norvegicus [5] = assay: Activity to induce the elevation of phospholipids of male Wistar rats after po administration of 100 mg/kg/day
Summary of the method: (§4)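 Normal-diet Wistar rats were given the test agent once daily for 4 days and killed on day 5 after an overnight fast. Total plasma phospholipids (EDTA plasma) were measured chemically by the molybdate/vanadate reaction or enzymatically (phospholipid B test). Values are % of vehicle controls.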

Rattus norvegicus [6] = organism: Rattus norvegicus; assay: Activity to induce the elevation of triglycerides of male Wistar rats; parameters: concentration or dose not given beside the values; summary of the method: as §2
Rattus norvegicus [7] = organism: Rattus norvegicus; assay: Activity to induce the elevation of HDL(High Density Lipoproteins)-Cholesterol of male Wistar rats; parameters: concentration or dose not given beside the values; summary of the method: as §2
Rattus norvegicus [8] = assay: Activity to induce the elevation of HDL(High Density Lipoproteins)-Cholesterol of male Wistar rats after po administration of 100 mg/kg/day
Summary of the method: (§5)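 Wistar rats on a normal diet were dosed daily for 4 days at the dose and route given. On day 5, after an overnight fast, they were killed under ether and blood was taken by decapitation into EDTA. Plasma HDL cholesterol was measured after heparin-CaCl2 precipitation of VLDL/LDL and is expressed as % change versus a vehicle control group.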

Rattus norvegicus [9] = organism: Rattus norvegicus; assay: Activity to induce the elevation of HDL(High Density Lipoproteins)-Cholesterol in plasma lipids of male Wistar rats; parameters: concentration or dose not given beside the values; summary of the method: as §2
Rattus norvegicus [10] = organism: Rattus norvegicus; assay: Activity to induce the elevation of phospholipids in plasma lipids of male Wistar rats; parameters: concentration or dose not given beside the values; summary of the method: as §2
Rattus norvegicus [11] = organism: Rattus norvegicus; assay: Activity to induce the elevation of triglycerides in plasma lipids of male Wistar rats; parameters: concentration or dose not given beside the values; summary of the method: as §2
Rattus norvegicus [12] = organism: Rattus norvegicus; assay: Activity to induce the elevation of alpha/beta cholesterol ratio in plasma lipids of male Wistar rats; parameters: concentration or dose not given beside the values; summary of the method: as §2
Rattus norvegicus [13] = assay: Activity to induce the elevation of phospholipids in plasma lipids of male Wistar rats after the sc administration of 5 mg/kg/day; conditions: route subcutaneous; summary of the method: as §4
Rattus norvegicus [14] = assay: Activity to induce the elevation of triglycerides in plasma lipids of male Wistar rats after the sc administration of 5 mg/kg/day; conditions: route subcutaneous; summary of the method: as §1
Rattus norvegicus [15] = assay: Activity to induce the elevation of alpha/beta cholesterol ratio in plasma lipids of male Wistar rats after the sc administration of 5 mg/kg/day; conditions: route subcutaneous; summary of the method: as §3
Rattus norvegicus [16] = assay: Activity to induce the elevation of HDL(High Density Lipoproteins)-Cholesterol in plasma lipids of male Wistar rats after the sc administration of 5 mg/kg/day; conditions: route subcutaneous; summary of the method: as §5
Rattus norvegicus [17] = assay: Activity to induce the elevation of HDL(High Density Lipoproteins)-Cholesterol in plasma lipids of male Wistar rats after po administration of 100 mg/kg/day; summary of the method: as §5
Rattus norvegicus [18] = assay: Activity to induce the elevation of phospholipids in plasma lipids of male Wistar rats after po administration of 100 mg/kg/day; summary of the method: as §4
Rattus norvegicus [19] = assay: Activity to induce the elevation of triglycerides in plasma lipids of male Wistar rats after po administration of 100 mg/kg/day; summary of the method: as §1
Rattus norvegicus [20] = assay: Activity to induce the elevation of alpha/beta cholesterol ratio in plasma lipids of male Wistar rats after po administration of 100 mg/kg/day; summary of the method: as §3

Row | Compound | Percent change in alpha/beta cholesterol ratio versus control (Rattus norvegicus [2]) [%] | Plasma phospholipids, % change versus control (Rattus norvegicus [4]) [%] | Percent change in plasma triglycerides versus control (Rattus norvegicus [6]) [%] | HDL-cholesterol change relative to control (%) (Rattus norvegicus [7]) | also measured
1 | COP(=O)(OC)OC(c1ccc(Cl)cc1)P(=O)(OC)OC (stereo not given) [MIFOBATE] | 180 | 26 | 0 | 157 | Control (Rattus norvegicus [1]): 0%; Control (Rattus norvegicus [3]): 52%; Control (Rattus norvegicus [5]): 17%; Control (Rattus norvegicus [8]): 26%
2 | CCCCCCCCCCCCCCOc1ccc(CC(P(=O)(OCC)OCC)P(=O)(OCC)OCC)cc1 |  |  |  |  | Control (Rattus norvegicus [9]): 27%; Control (Rattus norvegicus [10]): -4%; Control (Rattus norvegicus [11]): -27%; Control (Rattus norvegicus [12]): -28%
3 | COP(=O)(OC)C(Cl)(CCCOc1ccccc1)P(=O)(OC)OC |  |  |  |  | Control (Rattus norvegicus [9]): 57%; Control (Rattus norvegicus [10]): 15%; Control (Rattus norvegicus [11]): -3%; Control (Rattus norvegicus [12]): -42%
4 | C[C@]12CC[C@@H]3c4ccc(O)cc4CC[C@H]3[C@@H]1CC[C@@H]2O [ESTRADIOL] |  |  |  |  | Control (Rattus norvegicus [13]): -77%; Control (Rattus norvegicus [14]): -51%; Control (Rattus norvegicus [15]): -47%; Control (Rattus norvegicus [16]): -83%
5 | COP(=O)(OC)C(Cl)(Cc1ccc(Cl)cc1)P(=O)(OC)OC |  |  |  |  | Control (Rattus norvegicus [9]): 10%; Control (Rattus norvegicus [10]): 7%; Control (Rattus norvegicus [11]): 11%; Control (Rattus norvegicus [12]): 81%
6 | CCOP(=O)(OCC)C(Cl)(CCCc1ccccc1)P(=O)(OCC)OCC |  |  |  |  | Control (Rattus norvegicus [9]): -2%; Control (Rattus norvegicus [10]): 27%; Control (Rattus norvegicus [11]): -4%; Control (Rattus norvegicus [12]): -23%
7 | COP(=O)(OC)OC(CC(C)(C)C)P(=O)(OC)OC (stereo not given) | 44 | 18 | -9 | 47 | 
8 | COP(=O)(OC)OC(c1ccc(-c2ccccc2)cc1)P(=O)(OC)OC (stereo not given) | 40 | 18 | 0 | 24 | 
9 | O=P(O)(O)C(CCc1ccccc1)P(=O)(O)O | -27 | -16 | -17 | -24 | 
10 | COP(=O)(OC)OC(c1ccc(F)cc1)P(=O)(OC)OC (stereo not given) | 81 | 2 | -9 | 40 | 
11 | O=P(O)(O)C(CCCc1ccccc1)P(=O)(O)O | 14 | 12 | 11 | 3 | 
12 | COP(=O)(OC)C(O)(c1ccc2ccccc2c1)P(=O)(OC)OC | 51 | 25 | 24 | 35 | 
13 | CCOP(=O)(OCC)C(CCOc1ccccc1)P(=O)(OCC)OCC | 26 | 25 | -38 | 29 | 
14 | CCCCCCCCCCCCCCCC(O)(P(=O)(OC)OC)P(=O)(OC)OC |  |  |  |  | Control (Rattus norvegicus [9]): -3%; Control (Rattus norvegicus [10]): 4%; Control (Rattus norvegicus [11]): 14%; Control (Rattus norvegicus [12]): -38%
15 | COP(=O)(OC)OC(c1cccc(Br)c1)P(=O)(OC)OC (stereo not given) | 71 | 3 | 14 | 28 | 
16 | COP(=O)(OC)C(O)(c1ccc(F)cc1)P(=O)(OC)OC | 64 | 3 | 27 | 23 | 
17 | CCCCCCCCCCCCCCOc1ccc(CC(P(=O)(OC)OC)P(=O)(OC)OC)cc1 |  |  |  |  | Control (Rattus norvegicus [9]): 20%; Control (Rattus norvegicus [10]): 10%; Control (Rattus norvegicus [11]): 4%; Control (Rattus norvegicus [12]): 14%

Row | Compound | Percent change in alpha/beta cholesterol ratio versus control (Rattus norvegicus [2]) [%] | Plasma phospholipids, % change versus control (Rattus norvegicus [4]) [%] | Percent change in plasma triglycerides versus control (Rattus norvegicus [6]) [%] | HDL-cholesterol change relative to control (%) (Rattus norvegicus [7]) | also measured
18 | CCCCCC(O)(P(=O)(OC)OC)P(=O)(OC)OC | -17 | 10 | -21 | -16 | 
19 | CCOC(=O)C(C)(C)Oc1ccc(Cl)cc1 [CLOFIBRATE] |  |  |  |  | Control (Rattus norvegicus [17]): -34%; Control (Rattus norvegicus [18]): -22%; Control (Rattus norvegicus [19]): 28%; Control (Rattus norvegicus [20]): -53%
20 | COP(=O)(OC)C(O)(C(C)(C)Oc1ccc(Cl)cc1)P(=O)(OC)OC | -8 | 26 | -33 | 8 | 
21 | COP(=O)(O)C(Cc1ccc(Cl)cc1)P(=O)(O)OC (stereo not given) | -20 | 6 | -30 | 27 | 
22 | COP(=O)(OC)OC(c1cc(C)ccc1C)P(=O)(OC)OC (stereo not given) | 15 | -16 | -3 | 10 | 
23 | CC(C)OC(=O)C(C)(C)Oc1ccc(C(=O)c2ccc(Cl)cc2)cc1 [FENOFIBRATE] |  |  |  |  | Control (Rattus norvegicus [17]): -45%; Control (Rattus norvegicus [18]): -19%; Control (Rattus norvegicus [19]): 12%; Control (Rattus norvegicus [20]): -80%
24 | COP(=O)(OC)C(CCCOc1ccccc1)P(=O)(OC)OC | -13 | -11 | 2 | 6 | 
25 | COc1ccc(C(OP(=O)(OC)OC)P(=O)(OC)OC)cc1 (stereo not given) | 2 | -3 | 41 | 0 | 
26 | COP(=O)(OC)C(CCCc1ccccc1)P(=O)(OC)OC | 49 | 33 | 42 | 52 | 
27 | CCOP(=O)(OCC)C(Cc1ccccc1)P(=O)(OCC)OCC | 28 | 5 | -47 | 5 | 
28 | COP(=O)(OC)C(O)(c1ccc(Cl)cc1)P(=O)(OC)OC | 130 | 19 | 15 | 44 | 
29 | CC(C)OP(=O)(OC(C)C)C(Cc1ccc(Cl)cc1)P(=O)(OC(C)C)OC(C)C | -1 | 13 | 19 | 12 | 
30 | COP(=O)(OC)C(Cl)(CCCc1ccccc1)P(=O)(OC)OC |  |  |  |  | Control (Rattus norvegicus [9]): 26%; Control (Rattus norvegicus [10]): 24%; Control (Rattus norvegicus [11]): -36%; Control (Rattus norvegicus [12]): -9%
31 | COP(=O)(OC)C(Cc1ccc(Cl)cc1)P(=O)(OC)OC | 75 | 51 | 62 | 38 | 
32 | CCCCOP(=O)(OCCCC)C(Cc1ccc(Cl)cc1)P(=O)(OCCCC)OCCCC | 2 | 6 | 1 | 0 | 
33 | COP(=O)(OC)OC(c1ccccc1)P(=O)(OC)OC (stereo not given) | 76 | 21 | 32 | 4 | 
34 | COP(=O)(OC)OC(C(C)(C)Cc1ccc(Cl)cc1)P(=O)(OC)OC (stereo not given) | -38 | -27 | -19 | -30 | 

Reference: ChEMBL document CHEMBL1123811, “gem-Diphosphonate and gem-phosphonate-phosphate compounds with specific high density lipoprotein inducing activity” (1987)
